# Results of several laboratories.
# Lines come from different studies, so protocols differ.
# Palmitoyl-protein thioesterase 1: Palmitoyl-protein thioesterase 1 (Homo sapiens, UniProt P50897)
# Transmembrane protease serine 6: Transmembrane protease serine 6 (Homo sapiens, UniProt Q8IU80)
Compound,target,assay,conditions,measurement,result
C=CC(=O)N1CCC(COCC(=O)N2CCN(c3nc(-c4cnc(N)nc4C(F)F)nc(N4CCOC[C@@H]4C)n3)CC2)CC1,"Protein kinase C delta type (PRKCD, Homo sapiens, UniProt Q05655)","binding, competition with immobilised ligand",1 µM,remaining binding,100%
NC(=O)c1c(OCc2c(F)cc(Br)cc2F)nsc1NC(=O)NCCCCN1CCCC1,Palmitoyl-protein thioesterase 1,"enzyme activity, inhibitor",125 µM,inhibition,8.63%
COc1cc(-c2cncc3c2CN(C)Cc2cc(N4CCNCC4)ccc2-3)cc(OC)c1OC,"Muscle, skeletal receptor tyrosine-protein kinase (MUSK, Homo sapiens, UniProt O15146)","enzyme activity, inhibitor",1 µM,remaining activity,113%
N=C(N)NCCC[C@H](NC(=O)[C@H](Cc1ccc(-c2ccccc2)cc1)NC(=O)[C@H](Cc1cscn1)NC(=O)CCc1ccccc1)C(=O)c1nc2ccccc2s1,Transmembrane protease serine 6,"enzyme activity, inhibitor",0.1 µM,remaining activity,35%
COc1c(O)cc2c(c1O)[C@@H]1O[C@H](CO)[C@@H](O)[C@H](O)[C@H]1OC2=O,Palmitoyl-protein thioesterase 1,"enzyme activity, inhibitor",125 µM,inhibition,7.04%
Cc1cc([C@@H](C)Nc2ccccc2C(=O)O)c2nc(N3CCC(F)(F)CC3)c(C#N)c(=O)n2c1,"SRSF protein kinase 3 (SRPK3, Homo sapiens, UniProt Q9UPE1)","binding, competition with immobilised ligand",10 µM,remaining binding,96%
CC(C)[C@@H](CC(=O)N[C@@H](CCCNC(=N)N)C(=O)c1nc2ccccc2s1)NC(=O)[C@H](Cc1cscn1)NC(=O)CCc1ccccc1,Transmembrane protease serine 6,"enzyme activity, inhibitor",0.1 µM,remaining activity,100%
O=C1OCCN1/N=C/c1ccc([N+](=O)[O-])o1,Palmitoyl-protein thioesterase 1,"enzyme activity, inhibitor",125 µM,inhibition,29%
N=C(N)NCCC[C@H](NC(=O)[C@H](CC1CCCCC1)NC(=O)[C@H](Cc1cscn1)NC(=O)CCc1ccccc1)C(=O)c1nc2ccccc2s1,Transmembrane protease serine 6,"enzyme activity, inhibitor",0.1 µM,remaining activity,6%
CNc1ncc2c(/C=C/C(=O)N3CCC(OC)CC3)nn(Cc3cccc(C(F)(F)F)c3)c2n1,"Cyclin-dependent kinase 6, with cyclin D2 (CDK6, Homo sapiens, UniProt Q00534)","enzyme activity, inhibitor, radiometric",1 µM,remaining activity,92%
